The source of these data is publication PMC8324497 (Cell Reports Medicine, 2021).

For one assay, the target named is ERK1 (Homo sapiens, UniProt P27361). The assay can be described thus: ERK1/ERK2 HTRF enzymatic assay. Format: biochemical. The procedure, abridged: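 Substrate-ATP mix added, then enzyme mix, and incubated 60 min at room temperature with shaking. Reaction mixture was then transferred into HTRF detection mix for 45 min at room temperature and read in HTRF mode. IC50 from a variable-slope sigmoidal fit.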
Chain of ERK1 (P27361 whole entry): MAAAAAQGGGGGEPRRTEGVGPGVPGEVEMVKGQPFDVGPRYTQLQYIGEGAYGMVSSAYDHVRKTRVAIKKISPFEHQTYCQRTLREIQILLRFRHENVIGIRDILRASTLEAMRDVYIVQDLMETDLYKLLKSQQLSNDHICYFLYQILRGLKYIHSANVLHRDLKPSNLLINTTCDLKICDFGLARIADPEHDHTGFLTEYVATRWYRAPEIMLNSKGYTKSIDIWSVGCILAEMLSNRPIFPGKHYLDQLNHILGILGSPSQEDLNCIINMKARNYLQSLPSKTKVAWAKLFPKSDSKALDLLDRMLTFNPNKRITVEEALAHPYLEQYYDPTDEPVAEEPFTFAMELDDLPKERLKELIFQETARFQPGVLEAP

A further assay relates to Calu-6. The assay can be described thus: Cell proliferation assay. Format: cell-based. The following applies: Homo sapiens, Calu-6, 72 h.
A further assay relates to NCI-H460. The assay can be described thus: Cell proliferation assay. Format: cell-based. The following applies: Homo sapiens, NCI-H460, 72 h.
In another assay the test system is LNCaP. The assay can be described thus: Cell proliferation assay. Type of assay: cell-based. To be noted: Homo sapiens, 72 h. The procedure, abridged:
(§1)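 Adherent solid-tumour cells were seeded at 5,000 cells/well and allowed to attach for 16–24 h at 37°C, 5% CO2. They were exposed to the test compound at 0.0005–10 μM (3-fold serial dilutions) for 72 h. Alamar Blue was added (1X final) for 1–3 h and fluorescence read at 540 nm excitation, 590 nm emission. IC50 came from a sigmoidal variable-slope fit.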

In a further assay the test system is T-47D. The assay can be described thus: Cell proliferation assay. To be noted: Homo sapiens, T47D, 72 h. Type of assay: cell-based. The procedure, abridged: as §1
In another assay the test system is ERK1/2 kinases. The assay can be described thus: Primary kinome screening, panel of 335 kinases. Type of assay: biochemical. The following applies: 1.0 μM. An outline of the steps:
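Radiometric profiling against 335 purified serine/threonine, tyrosine and lipid kinases at a single fixed test-compound concentration of 1 uM. Residual activity (%) = 100 × (cpm of compound − low control)/(high control − low control).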

As to `Cc1cnc(NC2CCOCC2)nc1-n1cnc(C(=O)NC(CN)c2cc(F)cc(Cl)c2)c1` (stereo not drawn) [ASN007, N-(2-amino-1-(3-chloro-5-fluorophenyl)ethyl)-1-(5-methyl-2-((tetrahydro-2H-pyran-4-yl)amino)pyrimidin-4-yl)-1H-imidazole-4-carboxamide], the IC50 was 0.002 µM against ERK1; 0.007 µM with Calu-6; 0.296 µM with NCI-H460; greater than 10 µM in the assay on LNCaP; greater than 10 µM in the assay on T-47D. The kinase selectivity result in the assay with ERK1/2 kinases is “selective inhibition of ERK1/2 kinases”.
